Reference: ChEMBL document CHEMBL2413051, “Antibacterial activity of quinoxalines, quinazolines, and 1,5-naphthyridines” (2013)
≈ marks a conversion by molar mass, not a printed value. Calls of active or inactive are those of the source. The calls are words filed in the database; no cut-off is given here.

Assays:
[1] = target: T1, Cell division protein FtsZ (Staphylococcus aureus) (UniProt P0A031); test: Stimulation of purified Staphylococcus aureus FtsZ polymerization at 80 ug/ml by microtiter plate based light-scattering assay
T1 sequence (whole entry): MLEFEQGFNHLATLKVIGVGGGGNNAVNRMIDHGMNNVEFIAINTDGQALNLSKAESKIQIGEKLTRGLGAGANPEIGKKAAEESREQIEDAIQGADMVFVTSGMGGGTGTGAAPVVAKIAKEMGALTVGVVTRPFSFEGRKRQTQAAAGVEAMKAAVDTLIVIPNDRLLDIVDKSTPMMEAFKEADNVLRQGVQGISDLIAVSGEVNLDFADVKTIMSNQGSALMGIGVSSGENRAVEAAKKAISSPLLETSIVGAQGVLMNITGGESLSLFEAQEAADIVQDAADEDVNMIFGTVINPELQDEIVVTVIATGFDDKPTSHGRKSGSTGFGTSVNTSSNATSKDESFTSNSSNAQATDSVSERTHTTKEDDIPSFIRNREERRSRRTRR

Staphylococcus aureus [2] = test: Ratio of MBC to MIC for methicillin-sensitive Staphylococcus aureus 8325-4; format: functional
Enterococcus faecalis [3] = test: Ratio of MBC to MIC for vancomycin-resistant Enterococcus faecalis ATCC 51575; format: functional
Method in brief: (§1)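 Ratio of MBC to MIC, both in µg/mL. MIC was found by CLSI broth microdilution as the lowest concentration giving ≥90% growth inhibition. MBC was found by a previously described method. Per CLSI, a ratio of 1–2 is read as bactericidal and ≥8 as bacteriostatic.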

[4] = target: T1, Cell division protein FtsZ (Staphylococcus aureus); test: Stimulation of purified Staphylococcus aureus FtsZ polymerization at 40 ug/ml by microtiter plate based light-scattering assay in presence of 10 mM depolymerizing agent GDP
Enterococcus faecalis [5] = test: microbe, parasite or virus in culture; format: functional; conditions: ATCC 51575
Enterococcus faecalis [6] = test: Bactericidal activity against vancomycin-resistant Enterococcus faecalis ATCC 51575; format: functional
Staphylococcus aureus [7] = test: microbe, parasite or virus in culture; format: functional; conditions: 8325-4
Staphylococcus aureus [8] = test: microbe, parasite or virus in culture; format: functional; conditions: ATCC 33591
Staphylococcus aureus [9] = test: Bactericidal activity against methicillin-sensitive Staphylococcus aureus 8325-4; format: functional
Method in brief: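 MBC against MSSA strain 8325-4, determined per a previously described method; paired MIC by CLSI broth microdilution, MIC being lowest concentration giving ≥90% growth inhibition.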

Enterococcus faecalis [10] = test: microbe, parasite or virus in culture; format: functional; conditions: ATCC 19433
Staphylococcus aureus [11] = test: Bactericidal activity against methicillin-resistant Staphylococcus aureus ATCC 33591; format: functional
[12] = target: T1, Cell division protein FtsZ (Staphylococcus aureus); test: Stimulation of purified Staphylococcus aureus FtsZ polymerization at 40 ug/ml by microtiter plate based light-scattering assay
Staphylococcus aureus [13] = test: Ratio of MBC to MIC for methicillin-resistant Staphylococcus aureus ATCC 33591; format: functional; method in brief: as §1

| SMILES | Activity [1] | Ratio (Staphylococcus aureus [2]) | Ratio (Enterococcus faecalis [3]) | Activity [4] | MIC (Enterococcus faecalis [5]) | MBC (Enterococcus faecalis [6]) | MIC (Staphylococcus aureus [7]) | MIC (Staphylococcus aureus [8]) | MBC (Staphylococcus aureus [9]) | MIC (Enterococcus faecalis [10]) | MBC (Staphylococcus aureus [11]) | Activity [12] | Ratio (Staphylococcus aureus [13]) |
| --- | --- | --- | --- | --- | --- | --- | --- | --- | --- | --- | --- | --- | --- |
| CC(C)(C)c1ccc(-c2ncnc3c(CNC(=N)N)cccc23)cc1 | Active | 2 | 2 | Active | 32 µg/mL (≈ 96 µM) | 64 µg/mL (≈ 192 µM) | 4 µg/mL (≈ 12 µM) | 8 µg/mL (≈ 24 µM) | 8 µg/mL (≈ 24 µM) | 32 µg/mL (≈ 96 µM) | 16 µg/mL (≈ 48 µM) | – | – |
| C[n+]1cc(-c2cccc(-c3ccccc3)c2)nc2ccccc21.[I-] | – | 8 | 8 | Active | 8 µg/mL | 64 µg/mL | 0.5 µg/mL | 0.5 µg/mL | 4 µg/mL | 8 µg/mL | 4 µg/mL | inactive | – |
| CC(C)(C)c1ccc(-c2cc(C(=O)NCCO)cc(-c3cnc4ccccc4n3)c2)cc1 | – | – | – | Active | > 64 µg/mL | – | > 64 µg/mL | > 64 µg/mL | – | > 64 µg/mL | – | – | – |
| c1ccc2nccnc2c1 [QUINOXALINE] | – | – | – | Active | > 64 µg/mL | – | > 64 µg/mL | > 64 µg/mL | – | > 64 µg/mL | – | – | – |
| CC(C)(C)c1ccc(-c2cccc3c(CNC(=N)N)ncnc23)cc1 | – | – | – | Active | > 64 µg/mL | – | 16 µg/mL (≈ 48 µM) | 64 µg/mL (≈ 192 µM) | – | > 64 µg/mL | – | – | – |
| CC(C)(C)c1ccc(-c2cc(C(N)=O)cc(-c3cnc4ccccc4n3)c2)cc1 | – | – | – | Active | > 64 µg/mL | – | > 64 µg/mL | > 64 µg/mL | – | > 64 µg/mL | – | – | – |
| CC(C)(C)c1cccc(-c2cnc3c(CNC(=N)N)cccc3n2)c1 | – | 1 | 2 | Active | 16 µg/mL (≈ 48 µM) | 32 µg/mL (≈ 96 µM) | 4 µg/mL (≈ 12 µM) | 4 µg/mL (≈ 12 µM) | 4 µg/mL (≈ 12 µM) | 8 µg/mL (≈ 24 µM) | 8 µg/mL (≈ 24 µM) | Active | 2 |
| Cc1onc(-c2ccccc2)c1C(=O)N[C@@H]1C(=O)N2[C@@H]1SC(C)(C)[C@@H]2C(=O)O [OXACILLIN] | – | – | – | – | > 64 µg/mL | – | 0.06 µg/mL (≈ 0.149 µM) | > 64 µg/mL | – | 8 µg/mL (≈ 19.9 µM) | – | – | – |
| COC(=O)c1cc(-c2ccc(C(C)(C)C)cc2)cc(-c2c[n+](C)c3ccccc3n2)c1.[I-] | – | – | – | Active | 4 µg/mL | – | 1 µg/mL | 1 µg/mL | – | 4 µg/mL | – | – | – |
| CC(C)(C)c1ccc(-c2cnc3c(CNC(=N)N)cccc3n2)cc1 | – | 1 | 1 | Active | 16 µg/mL (≈ 48 µM) | 16 µg/mL (≈ 48 µM) | 4 µg/mL (≈ 12 µM) | 4 µg/mL (≈ 12 µM) | 4 µg/mL (≈ 12 µM) | 8 µg/mL (≈ 24 µM) | 8 µg/mL (≈ 24 µM) | Active | 2 |
| CC[C@H]1OC(=O)[C@H](C)[C@@H](O[C@H]2C[C@@](C)(OC)[C@@H](O)[C@H](C)O2)[C@H](C)[C@@H](O[C@@H]2O[C@H](C)C[C@H](N(C)C)[C@H]2O)[C@](C)(O)C[C@@H](C)C(=O)[C@H](C)[C@@H](O)[C@]1(C)O [ERYTHROMYCIN] | – | – | – | – | > 64 µg/mL | – | 0.13 µg/mL (≈ 0.177 µM) | > 64 µg/mL | 32 µg/mL (≈ 43.6 µM) | 1 µg/mL (≈ 1.36 µM) | – | – | – |
| c1ccc(-c2cnc3ccccc3n2)cc1 | – | – | – | Active | > 64 µg/mL | – | > 64 µg/mL | > 64 µg/mL | – | > 64 µg/mL | – | – | – |
| CC(C)(C)c1ccc(-c2ncnc3c(CN)cccc23)cc1 | – | – | – | Active | 64 µg/mL (≈ 220 µM) | – | 32 µg/mL (≈ 110 µM) | 64 µg/mL (≈ 220 µM) | – | 64 µg/mL (≈ 220 µM) | – | – | – |
| CC(C)(C)c1cccc(-c2cnc3ccccc3n2)c1 | – | – | – | Active | > 64 µg/mL | – | > 64 µg/mL | > 64 µg/mL | – | > 64 µg/mL | – | – | – |
| C[n+]1cc(-c2cccc(F)c2)nc2ccccc21.[I-] | – | – | – | Active | 32 µg/mL | – | 2 µg/mL | 4 µg/mL | – | 32 µg/mL | – | – | – |
| CN(C)[C@@H]1C(O)=C(C(N)=O)C(=O)[C@@]2(O)C(O)=C3C(=O)c4c(O)cccc4[C@@](C)(O)[C@H]3C[C@@H]12 [TETRACYCLINE] | – | – | – | – | > 64 µg/mL | – | 0.06 µg/mL (≈ 0.135 µM) | 64 µg/mL (≈ 144 µM) | – | 0.5 µg/mL (≈ 1.13 µM) | – | – | – |
